Our source for the Activity, Drug uptake and Ratio values is ChEMBL document CHEMBL1154842, “Synthesis, radiolabeling, and biological evaluation of (R)- and (S)-2-amino-3-[(18)F]fluoro-2-methylpropanoic acid (FAMP) and (R)- and (S)-3-[(18)F]fluoro-2-methyl-2-N-(methylamino)propanoic acid (NMeFAMP) as potential PET radioligands for imaging brain tumors” (J Med Chem, 2010).

In data set [1] the test system is 9L. As to the kind of experiment: Cellular uptake in rat 9L cells assessed as inhibition of uptake at 5 uCi measured […] by gamma counting in presence of system A transport inhibitor MeAIB relative to control. Also on record: scale not given: the % may be the effect or the level left. The data set is classed as ADME, cell-based. The method in brief: (§1)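 9L rat gliosarcoma cells, grown in DMEM with 10% FCS, were trypsinised and washed in HBSS. About 5×10^5 cells were incubated with 5 μCi tracer in amino-acid-free HBSS for 30 min at 37 °C, with or without 10 mM final BCH, MeAIB or ACS (3.3 mM each Ala/Cys/Ser). Cells were washed cold, gamma-counted and decay-corrected. Inhibition is percent of control; triplicates, one-way ANOVA.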

Data set [2] has as its system 9L. As to the kind of experiment: Cellular uptake in rat 9L cells at 5 uCi measured […] by gamma counting in presence of system A transport inhibitor MeAIB. The data set is classed as ADME, cell-based. Summed up: (§2)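 9L rat gliosarcoma cells (DMEM, 10% FCS, 37 °C, 5% CO2) were trypsinised and washed in HBSS. About 5×10^5 cells took up 5 μCi tracer for 30 min in 0.1 mL amino acid-free HBSS, with inhibitor at 10 mM final (ACS: 3.3 mM each of alanine, cysteine, serine). Cells were spun and rinsed twice with ice-cold HBSS, then gamma counted with decay correction. Triplicates; uptake is % ID per 5×10^5 cells.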

Data set [3] concerns 9L. As to the kind of experiment: Cellular uptake in rat 9L cells at 5 uCi measured […] by gamma counting in presence of system L transport inhibitor BCH. It counts as ADME, cell-based. Summed up: as §2
Data set [4] has as its system 9L. As to the kind of experiment: Cellular uptake in rat 9L cells assessed as inhibition of uptake at 5 uCi measured […] by gamma counting in presence of system L transport inhibitor BCH relative to control. It counts as ADME, cell-based. Also on record: scale not given: the % may be the effect or the level left. Summed up: as §1
For data set [5], the system named is 9L. Nature of the data set: Cellular uptake in rat 9L cells at 5 uCi measured per 0.5 million cells by gamma counting in presence of system ASC transport inhibitor ACS.
Data set [6] has as its system 9L. As to the kind of experiment: Cellular uptake in rat 9L cells at 5 uCi measured […] by gamma counting. It counts as ADME, cell-based. The method in brief:
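9L rat gliosarcoma cells, grown in DMEM with 10% FCS, were trypsinised and washed in HBSS. About 5×10^5 cells were exposed to 5 μCi tracer in amino-acid-free HBSS for 30 min at 37 °C, 5% CO2, then centrifuged and rinsed twice with ice-cold HBSS. Cells were gamma-counted and decay-corrected, with uptake reported as % of initial dose per 5×10^5 cells ± SD, n=3.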

In data set [7] the test system is 9L. Nature of the data set: Cellular uptake in rat 9L cells assessed as inhibition of uptake at 5 uCi measured […] by gamma counting in presence of system ASC transport inhibitor ACS relative to control. It counts as ADME, cell-based. Also on record: scale not given: the % may be the effect or the level left. The method in brief:
as §1

For data set [8] the following is noted: rat, in vivo, iv, 1 h.
The conditions of data set [9]: rat, in vivo, iv, 1 h. The source holds these as a separate data set.
The nature of data set [10]: Ratio of drug level from tumor to brain of Fischer 344 rat bearing rat 9L cells at 20 uCi, iv after 60 mins. The settings on record: in vivo, 1 h.

The structures appear in SMILES notation.

In the case of `CN[C@](C)(CF)C(=O)O.Cl`, the Activity in the data set on 9L [1] stood at 79%; in the data set with 9L [4] it was 29%; in the data set on 9L [7], 58%. In addition, the Drug uptake in the data set on 9L [2] stood at 0.82 %ID; with 9L [3], 2.76 %ID; in the data set on 9L [5] it was 1.62 %ID; in the data set with 9L [6] it was 3.87 %ID.

For the compound `C[C@](N)(CF)C(=O)O.Cl`, the Activity is listed as 58% with 9L [1], 67% in the data set on 9L [4] and 87% in the data set on 9L [7]. Besides, the Drug uptake in the data set on 9L [2] turned out to be 5.51 %ID; in the data set on 9L [3] it was 4.27 %ID; with 9L [5], 1.7 %ID; in the data set on 9L [6], 13.06 %ID.

`C[C@@](N)(CF)C(=O)O.Cl`: the Activity with 9L [1] is 31%; in the data set on 9L [4] it was 75%; with 9L [7], 72%. Further, the Drug uptake in the data set with 9L [2] was determined as 3.29 %ID; with 9L [3], 1.21 %ID; in the data set on 9L [5], 1.33 %ID; in the data set on 9L [6] it was 4.77 %ID.

`N[C@]1(C(=O)O)C[C@@H]([18F])C1` [FLUCICLOVINE F18] had a Drug uptake in data set [8] of 0.26 % ID/g.

`OC[C@H]1O[C@@H](O)[C@H]([18F])[C@@H](O)[C@@H]1O` [FLUDEOXYGLUCOSE-F18]: the Drug uptake in data set [8] is listed as 1.3 % ID/g; in data set [9] it was 1.05 % ID/g. Moreover, the Ratio in [10] is 0.8.

Turning to `CN[C@@](C)(CF)C(=O)O.Cl`, the Activity in the data set on 9L [1] was 92%; in the data set with 9L [4] it was 54%; in the data set with 9L [7] it was 89%. Further, the Drug uptake stood at 0.6 %ID in the data set on 9L [2], 3.26 %ID in the data set with 9L [3], 0.75 %ID in the data set on 9L [5] and 7.08 %ID with 9L [6].
